Experimental data as given in ChEMBL document CHEMBL4689842, “EUbOPEN Chemogenomics Library wave 1” (2021).

Test system: HEK-293T
Assay: Multiplex assay against HEK293T;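 as to Population Tubulin-Different-Phenotype (%): share of the cells with healthy nuclei that show this phenotype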
Format: toxicity, cell-based
Conditions: human
How it was run: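 Compound was added to live cells that had been stained at seeding with Hoechst33342, BioTracker Green Microtubule Cytoskeleton Dye, MitoTracker Red and Annexin V Alexa Fluor 680, and imaging followed on a CQ1 microscope at 37°C and 5% CO2. CellPathfinder machine-learning gating divided cells into Hoechst high-intensity objects or normal cells, normal cells into healthy, pyknosed or fragmented nuclei, and pyknosed cells into mitotic or apoptotic. Tubulin, mitochondrial-mass and membrane-permeability phenotypes are per cents of healthy-nucleus cells.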

[1] = 12 h, 1 µM, compound concentration 1 uM, replicate 1
[2] = 12 h, 1 µM, compound concentration 1 uM, replicate 2
[3] = 12 h, 10 µM, compound concentration 10 uM, replicate 1
[4] = 12 h, 10 µM, compound concentration 10 uM, replicate 2
[5] = 24 h, 1 µM, compound concentration 1 uM, replicate 1
[6] = 24 h, 1 µM, compound concentration 1 uM, replicate 2
[7] = 24 h, 10 µM, compound concentration 10 uM, replicate 1
[8] = 24 h, 10 µM, compound concentration 10 uM, replicate 2
[9] = 48 h, 1 µM, compound concentration 1 uM, replicate 1
[10] = 48 h, 1 µM, compound concentration 1 uM, replicate 2
[11] = 48 h, 10 µM, compound concentration 10 uM, replicate 1
[12] = 48 h, 10 µM, compound concentration 10 uM, replicate 2

## CNc1cc(Oc2cc(C(=O)Nc3cc(N4CCN(C)CC4)cc(C(F)(F)F)c3)ccc2C)ncn1
[1]
  Population Apoptotic (%): 79%
  Population Fragmented Nuclei (%): 14%
  Population Healthy Nuclei (%): 13%
  Population Hoechst High Intensity Objects (%): 20%
  Population Membrane Permeable-Phenotype (%): 0%
  Population Mitochondria Different-Phenotype (%): 96%
  Population Mitotic Cells (%): 20%
  Population Normal (%): 79%
  Population Pyknosed Nuclei (%): 72%
  Population Tubulin-Different-Phenotype (%): 89%
  Total Cell Count: 263
[2]
  Population Apoptotic (%): 41%
  Population Fragmented Nuclei (%): 8%
  Population Healthy Nuclei (%): 21%
  Population Hoechst High Intensity Objects (%): 6%
  Population Membrane Permeable-Phenotype (%): 2%
  Population Mitochondria Different-Phenotype (%): 69%
  Population Mitotic Cells (%): 58%
  Population Normal (%): 93%
  Population Pyknosed Nuclei (%): 70%
  Population Tubulin-Different-Phenotype (%): 76%
  Total Cell Count: 213
[3]
  Population Apoptotic (%): 86%
  Population Fragmented Nuclei (%): 17%
  Population Healthy Nuclei (%): 3%
  Population Hoechst High Intensity Objects (%): 21%
  Population Membrane Permeable-Phenotype (%): 0%
  Population Mitochondria Different-Phenotype (%): 100%
  Population Mitotic Cells (%): 13%
  Population Normal (%): 78%
  Population Pyknosed Nuclei (%): 80%
  Population Tubulin-Different-Phenotype (%): 83%
  Total Cell Count: 256
[4]
  Population Apoptotic (%): 98%
  Population Fragmented Nuclei (%): 5%
  Population Healthy Nuclei (%): 4%
  Population Hoechst High Intensity Objects (%): 14%
  Population Mitotic Cells (%): 1%
  Population Normal (%): 85%
  Population Pyknosed Nuclei (%): 89%
  Population Tubulin-Different-Phenotype (%): 60%
  Total Cell Count: 127
[5]
  Population Apoptotic (%): 73%
  Population Fragmented Nuclei (%): 18%
  Population Healthy Nuclei (%): 12%
  Population Hoechst High Intensity Objects (%): 21%
  Population Membrane Permeable-Phenotype (%): 0%
  Population Mitochondria Different-Phenotype (%): 96%
  Population Mitotic Cells (%): 26%
  Population Normal (%): 78%
  Population Pyknosed Nuclei (%): 69%
  Population Tubulin-Different-Phenotype (%): 81%
  Total Cell Count: 269
[6]
  Population Apoptotic (%): 41%
  Population Fragmented Nuclei (%): 12%
  Population Healthy Nuclei (%): 36%
  Population Hoechst High Intensity Objects (%): 5%
  Population Membrane Permeable-Phenotype (%): 1%
  Population Mitochondria Different-Phenotype (%): 63%
  Population Mitotic Cells (%): 58%
  Population Normal (%): 94%
  Population Pyknosed Nuclei (%): 51%
  Population Tubulin-Different-Phenotype (%): 70%
  Total Cell Count: 284
[7]
  Population Apoptotic (%): 88%
  Population Fragmented Nuclei (%): 15%
  Population Healthy Nuclei (%): 0%
  Population Hoechst High Intensity Objects (%): 26%
  Population Membrane Permeable-Phenotype (%): 0%
  Population Mitochondria Different-Phenotype (%): 100%
  Population Mitotic Cells (%): 11%
  Population Normal (%): 73%
  Population Pyknosed Nuclei (%): 84%
  Population Tubulin-Different-Phenotype (%): 100%
  Total Cell Count: 264
[8]
  Population Apoptotic (%): 97%
  Population Fragmented Nuclei (%): 6%
  Population Healthy Nuclei (%): 3%
  Population Hoechst High Intensity Objects (%): 18%
  Population Mitotic Cells (%): 2%
  Population Normal (%): 81%
  Population Pyknosed Nuclei (%): 89%
  Population Tubulin-Different-Phenotype (%): 75%
  Total Cell Count: 126
[9]
  Population Apoptotic (%): 68%
  Population Fragmented Nuclei (%): 24%
  Population Healthy Nuclei (%): 21%
  Population Hoechst High Intensity Objects (%): 18%
  Population Membrane Permeable-Phenotype (%): 1%
  Population Mitochondria Different-Phenotype (%): 76%
  Population Mitotic Cells (%): 31%
  Population Normal (%): 81%
  Population Pyknosed Nuclei (%): 54%
  Population Tubulin-Different-Phenotype (%): 74%
  Total Cell Count: 297
[10]
  Population Apoptotic (%): 40%
  Population Fragmented Nuclei (%): 14%
  Population Healthy Nuclei (%): 65%
  Population Hoechst High Intensity Objects (%): 4%
  Population Membrane Permeable-Phenotype (%): 6%
  Population Mitochondria Different-Phenotype (%): 25%
  Population Mitotic Cells (%): 59%
  Population Normal (%): 95%
  Population Pyknosed Nuclei (%): 19%
  Population Tubulin-Different-Phenotype (%): 51%
  Total Cell Count: 421
[11]
  Population Apoptotic (%): 91%
  Population Fragmented Nuclei (%): 32%
  Population Healthy Nuclei (%): 1%
  Population Hoechst High Intensity Objects (%): 29%
  Population Membrane Permeable-Phenotype (%): 0%
  Population Mitochondria Different-Phenotype (%): 100%
  Population Mitotic Cells (%): 8%
  Population Normal (%): 70%
  Population Pyknosed Nuclei (%): 66%
  Population Tubulin-Different-Phenotype (%): 33%
  Total Cell Count: 273
[12]
  Population Apoptotic (%): 98%
  Population Fragmented Nuclei (%): 7%
  Population Healthy Nuclei (%): 5%
  Population Hoechst High Intensity Objects (%): 26%
  Population Membrane Permeable-Phenotype (%): 20%
  Population Mitotic Cells (%): 1%
  Population Normal (%): 73%
  Population Pyknosed Nuclei (%): 87%
  Population Tubulin-Different-Phenotype (%): 80%
  Total Cell Count: 131
